Screening results from PubChem BioAssay.
Sampled rows, rich in hits. Any-hit rate of the full collection: about 3.9%.
TAAR1 antagonist: antagonists of human TAAR1. CHO RD-HGA16 TAAR1, Fluo-8 calcium fluorescence, antagonist. actives 1.5% (n = 360,000). inhibition, % at 3 µM. Q96RJ0;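 active = inhibition above a per-plate cutoff, the mean inhibition of test compounds on that plate plus 3 SD, cut at about 49% in these data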
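Test system: hTAAR1-expressing CHO RD-HGA16 cells, Gα16-coupled; Probe or stimulus: EC80 β-phenethylamine stimulus; Compound dosing: single nominal final test compound concentration of 3 µM; Timing: 140 s kinetic read after compound, 140 s after agonist; Signal: Fluo-8 calcium-sensitive fluorescence; Measure: % inhibition of agonist calcium response; Controls: DMSO and EC80 PEA controls.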
CRFBP-R2 block: blocks CRF-induced signaling of the CRF-BP/CRF-R2 complex. HEK293 CRF-R2/CRF-BP, CRF-induced calcium fluorescence. AID 588475. inhibition, % at 11.8 µM. actives 0.59% (n = 350,000);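 active = inhibition of the ligand-induced calcium signal above about 50% at the single tested concentration, limit read from the data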
TMEM16A act: mouse TMEM16A channel activation, primary screen; B-score at 10 µM; HEK293 TMEM16A/YFP-H148Q/I152L, iodide quench fluorescence; active compounds read low; actives 0.3% (n = 340,000); Q8BHY3;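 active = fluorescence-ratio B-score plate-corrected deviation score at least 3 library SD below zero, with starting fluorescence score within 5 deviations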;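 also: channel opened by trigger with iodide after compound preincubation; score built on the fluorescence ratio of max minus min over baseline; more negative score means more quench and so TMEM16A activation or potentiation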
Target sequence (Q8BHY3 whole entry, looked up): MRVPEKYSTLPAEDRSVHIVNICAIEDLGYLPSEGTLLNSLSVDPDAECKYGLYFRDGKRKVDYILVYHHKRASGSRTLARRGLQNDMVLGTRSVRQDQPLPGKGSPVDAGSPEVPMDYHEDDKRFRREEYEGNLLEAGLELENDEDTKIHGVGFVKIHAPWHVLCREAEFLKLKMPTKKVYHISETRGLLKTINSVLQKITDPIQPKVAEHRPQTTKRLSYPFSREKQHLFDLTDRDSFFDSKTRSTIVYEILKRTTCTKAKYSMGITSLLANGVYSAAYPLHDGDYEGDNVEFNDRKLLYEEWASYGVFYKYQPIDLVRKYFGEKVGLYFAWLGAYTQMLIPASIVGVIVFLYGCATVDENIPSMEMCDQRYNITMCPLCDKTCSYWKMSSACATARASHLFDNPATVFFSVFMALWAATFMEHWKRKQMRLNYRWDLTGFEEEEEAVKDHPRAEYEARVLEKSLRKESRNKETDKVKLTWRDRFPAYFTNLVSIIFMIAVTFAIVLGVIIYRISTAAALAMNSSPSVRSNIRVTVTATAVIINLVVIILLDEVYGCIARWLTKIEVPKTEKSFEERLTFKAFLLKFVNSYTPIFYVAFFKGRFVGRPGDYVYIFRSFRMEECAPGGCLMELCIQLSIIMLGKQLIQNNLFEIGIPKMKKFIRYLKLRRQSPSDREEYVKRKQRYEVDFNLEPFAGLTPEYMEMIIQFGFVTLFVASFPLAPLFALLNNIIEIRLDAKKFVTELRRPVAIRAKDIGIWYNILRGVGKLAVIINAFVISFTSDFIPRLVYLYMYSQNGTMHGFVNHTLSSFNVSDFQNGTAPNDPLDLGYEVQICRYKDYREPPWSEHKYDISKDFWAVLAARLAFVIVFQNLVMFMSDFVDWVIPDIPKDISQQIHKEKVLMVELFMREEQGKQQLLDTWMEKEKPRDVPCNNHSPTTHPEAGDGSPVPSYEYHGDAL
TMEM16A inh: inhibitors of mouse TMEM16A calcium-activated chloride channel | Q8BHY3 | HEK293 TMEM16A/YFP iodide influx fluorescence, ionomycin | normalized B-score (activity score, 25-100; higher = stronger inhibition) at 10 µM | actives 1.2% (n = 310,000);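 active = ratio plate-corrected score three or more library SD toward inhibition, starting fluorescence score within five deviations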;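 also: score derived from kinetic fluorescence span divided by baseline fluorescence per well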
CRFR2-BP ag: agonists of human CRF-binding protein/CRF-R2 receptor complex; HEK293 CRF-R2/CRF-BP, calcium dye fluorescence (FLIPR); percent of saturating CRF peptide response; activation, % at 13.2 µM; actives 0.46% (n = 350,000); AID 588473;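 active = activation of at least 50%, plus an integration ratio under a set limit after plate pattern correction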
TAAR1 agonist: agonists of human TAAR1 | CHO RD-HGA16 TAAR1, Fluo-8 calcium fluorescence; vehicle wells 0%, saturating PEA agonist 100% | activation, % at 3 µM | actives 0.99% (n = 360,000) | AID 624467;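 active = activation above the mean activation of all test compounds in the run plus 3 SD, cut at about 38% in these data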
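Signal – calcium-sensitive Fluo-8 signal, excitation 470-495, emission 515-575 nm · System – RD-HGA16 (CHO) cells co-expressing Gα16 and hTAAR1 · Incubation – 17-24 h seeding, 75 min 37 °C dye, 30 min RT · Compound dosing – 3 µM single concentration · Repeats – no replicates (n 1)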
Hits are given with their value; - = inactive; . = not tested or not shown.

SMILES	TAAR1 antagonist	CRFBP-R2 block	TMEM16A act	TMEM16A inh	CRFR2-BP ag	TAAR1 agonist
COc1ccc(-c2cc(C(F)(F)F)c(C#N)c(SCC(=O)Nc3nc(C)co3)n2)cc1	.	-	-	-	-	.
C/C(=N\NC(=S)NC(C)C)c1ccccc1OC(F)F	-	-	-38.5	-	-	-
Cc1cc(OCC(=O)NCCCn2ccnc2)c2c(C)c(C)c(=O)oc2c1	-	-	-	-	-	-
CCN(CC)c1ccc2cc(C#N)c(=O)oc2c1	-	-	-	-	102	-
Cc1csc(NC(=O)CSc2ncnc3c2cnn3-c2ccccc2Cl)n1	.	-	-	100	-	.
Cc1cc(C)nc(/N=C(\N)Nc2ccc(OCc3ccccc3)cc2)n1	106	-	-7.8	100	124	127
CCN(CC)c1ccc2cc(C(=O)NNC(=O)c3ccc(S(=O)(=O)N4CCCCC4)cc3)c(=O)oc2c1	-	-	-	-	266	-
COc1ccc(C(CC(=O)O)NC(=O)c2ccccc2[N+](=O)[O-])cc1 (configuration not stated)	-	-	-	-	-	-
CC(C)Oc1ccc(S(=O)(=O)N2CCOCC2)cc1NC(=O)C1CCCCC1	-	-	-	.	-	-
CCc1ccc(N2C(=O)C(Cl)=C(Nc3ccc(C(=O)N4CCCC4)cc3)C2=O)cc1	.	-	-	.	-	.
CCn1c2ccccc2c2cc(CNCc3ccc(OC)cc3OC)ccc21	-	-	-	100	-	46
CC1(C(=O)NS(=O)(=O)c2ccccc2)CCN1C(=O)CC1CC1 (configuration not stated)	-	.	.	.	.	-
Clc1ccc(C2=CC(c3ccco3)n3ncnc3N2)cc1 (configuration not stated)	-	-	-	-	349	107
O=C(Cc1ccc(F)cc1)N/N=C/c1ccccn1	-	-	-	-	-	-
O=C(COC(=O)c1cc(S(=O)(=O)Nc2ccccc2Cl)ccc1O)Nc1ccc(F)c(F)c1F	-	-	-	.	-	-
COc1ccc(CN(C)C(=O)C2CSC3(C)CCC(=O)N23)c(OC)c1 (configuration not stated)	-	-	.	.	-	-
COc1ccc(C(=O)OCCCc2cc3ccccc3c(=O)o2)cc1	-	-	-	.	-	-
COc1cc(Cl)c(C)cc1NC(=O)CSc1ccc(C)cc1	.	50	-	-	-	.
Cc1c(C(=O)O)cccc1-c1ccc(/C=N/Nc2ccc(Br)cc2)o1	58.6	-	-	-	-	-
CCN1CCCC1CNC(=O)Cn1nc(C)n2nc(-c3ccccc3)cc2c1=O (configuration not stated)	-	-	-	-	-	-
CC(NCC(=O)Nc1cc(S(=O)(=O)N2CCCCCC2)ccc1Cl)c1ccccc1 (configuration not stated)	-	-	-	100	-	-
CC1(C)CC(=O)C2=C(C1)Nc1ccccc1S2	-	-	-	-	-	-
O=C(c1ccccc1)c1nn(-c2ccc(Cl)cc2)cc1C(=O)c1cc2ccccc2oc1=O	-	101	-	-	-	-
CCCc1cc(=O)oc2cc(OCC(=O)NCCCN3CCCC3=O)ccc12	-	-	-	-	-	-
COc1cc(NC(=O)c2cc([N+](=O)[O-])ccc2NC(=O)CN2CCN(c3ccccn3)CC2)cc(OC)c1	60.7	-	-	-	-	-
SMILES	TAAR1 antagonist	CRFBP-R2 block	TMEM16A act	TMEM16A inh	CRFR2-BP ag	TAAR1 agonist
Cc1ccccc1-n1ccnc1SCC(=O)NCc1ccco1	-	-	-	-	-	-
CCCCCCc1cc2cc(C(=O)Nc3ccccc3OC)c(=O)oc2cc1O	-	-	-	-	102	-
Cc1cccc2cc3c(N)c(C#N)sc3nc12	-	-	-	-	-	-
Cc1cc(C)c2nc(N(CCCN(C)C)C(=O)c3ccc4c(c3)CCCC4)sc2c1	-	-	.	-	-	-
Cc1ccc(C)c(C(=O)COC(=O)CCN2C(=O)C3C4CCC(C4)C3C2=O)c1 (configuration not stated)	-	-	-	.	-	-
CC1CC(C)CN(C(=S)Nc2ccc(SC(F)F)cc2)C1 (configuration not stated)	-	-	-	-	-	41
CC(C)(C)c1ccc(SCCc2cccnc2)cc1	-	71.0	-	-	-	-
COc1ccc(NC(=S)Nc2cccc([N+](=O)[O-])c2)cc1	-	-	-	-	-	-
N=C1/C(=C\c2ccc(OC(=O)c3ccccc3Cl)cc2)C(=O)N=C2SC(N3CCOCC3)=NN12	-	-	-	-	-	-
Cc1ccc(C(=O)O)cc1-c1ccc(C=C2C(=O)c3ccccc3C2=O)o1	-	-	-	-	74.6	-
Cc1ccc(C)c(C(=O)CSc2nc(C)cc(=O)[nH]2)c1	-	-	-	-	-	-
CC(=O)N1CCN(c2nnnn2-c2ccccc2)CC1	-	-	-	-	-	-
COc1ccc(C(=O)Nc2cccc3cccnc23)cc1OC	-	-	-	-	-	-
CCOC(=O)Cn1nc(-c2ccccc2)c2cnc3ccc(C)cc3c21	49.3	-	-	-	-	-
CCc1cc2c(=O)n(-c3ccccc3)c(=S)[nH]c2s1	-	-	-	25	-	-
CCCCCCN1C=CC(=C/C=C(\C#N)C(=O)OCC)C=C1	60	-	-	-	247	114
Cc1cccc(N=Nc2ccc(O)c3ncccc23)c1	76.4	-	-	-	-	-
CCc1cc2c(=O)n(-c3ccccc3)c(SCC(N)=O)nc2s1	-	-	-	-	-	-
Clc1ccc(-c2nc(N3CCCCC3)nc3ccccc23)cc1	-	-	-	-	-	-
O=C(NCc1ccc(F)c(F)c1)C1Cc2c(-c3ccc4c(c3)OCO4)ccnc2O1 (configuration not stated)	-	.	.	.	.	-
COC(=O)c1c[nH]c(=S)n1Cc1ccccc1	-	-	-5.4	.	-	-
CCOC(=O)Cc1csc(NC(=S)NC(=O)c2ccc([N+](=O)[O-])cc2)n1	-	57	-	-	-	-
COc1ccccc1N(CC(=O)Nc1ccc2c(c1)OCO2)S(=O)(=O)c1ccccc1	-	-	-	-	-	-
Cc1cc(C)cc(N(CCC#N)C(=O)COC(=O)C2CCN(S(=O)(=O)c3ccc(C)c(C)c3)CC2)c1	-	-	-	-	-	-
Cc1c(C(=O)NCCC2=CCCCC2)oc2ccc(S(=O)(=O)N3CCOCC3)cc12	59.6	-	-	-	-	40.2
